In ChEMBL document CHEMBL4325855 (Eur J Med Chem, 2019):
Calls of active or inactive are those of the source. The rule behind the calls is not given here.

Tests used:
[1] = biological target: T1, Mitogen-activated protein kinase 9 (Homo sapiens, UniProt P45984); experiment: Binding affinity to human full-length JNK2 (M1 to Q382 residues) expressed in HEK293 cells at <40 uM after 1 hr by Kinomescan method; type: cell-based
Procedure, shortened: (§1)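 Competition binding on a phage-display/cell-expressed kinase platform; each compound incubated with kinase 1 h at room temperature. Unbound kinase was captured on an immobilized affinity ligand and quantified by qPCR. […] N.A. means no inhibition below 40 µM.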
Target sequence in this assay (P45984 whole entry, looked up, the tested form may be a part): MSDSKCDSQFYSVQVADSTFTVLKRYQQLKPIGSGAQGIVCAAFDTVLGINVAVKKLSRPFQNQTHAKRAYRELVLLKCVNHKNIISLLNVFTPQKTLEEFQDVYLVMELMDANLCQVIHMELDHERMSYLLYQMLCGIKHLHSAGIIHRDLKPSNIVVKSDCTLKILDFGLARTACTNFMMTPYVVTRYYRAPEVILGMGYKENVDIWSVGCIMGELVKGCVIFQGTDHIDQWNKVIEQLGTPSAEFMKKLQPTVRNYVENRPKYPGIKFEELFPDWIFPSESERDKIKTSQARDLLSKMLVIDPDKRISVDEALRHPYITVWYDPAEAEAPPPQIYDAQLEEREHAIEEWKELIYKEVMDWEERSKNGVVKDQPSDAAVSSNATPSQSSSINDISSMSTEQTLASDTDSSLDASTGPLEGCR

[2] = biological target: T2, Mitogen-activated protein kinase 8 (Homo sapiens, UniProt P45983); experiment: Binding affinity to human full-length JNK1 (M1 to Q384 residues) expressed in HEK293 cells measured after 1 hr by Kinomescan method; type: cell-based
T2 sequence (P45983 whole entry, the tested form may be a part): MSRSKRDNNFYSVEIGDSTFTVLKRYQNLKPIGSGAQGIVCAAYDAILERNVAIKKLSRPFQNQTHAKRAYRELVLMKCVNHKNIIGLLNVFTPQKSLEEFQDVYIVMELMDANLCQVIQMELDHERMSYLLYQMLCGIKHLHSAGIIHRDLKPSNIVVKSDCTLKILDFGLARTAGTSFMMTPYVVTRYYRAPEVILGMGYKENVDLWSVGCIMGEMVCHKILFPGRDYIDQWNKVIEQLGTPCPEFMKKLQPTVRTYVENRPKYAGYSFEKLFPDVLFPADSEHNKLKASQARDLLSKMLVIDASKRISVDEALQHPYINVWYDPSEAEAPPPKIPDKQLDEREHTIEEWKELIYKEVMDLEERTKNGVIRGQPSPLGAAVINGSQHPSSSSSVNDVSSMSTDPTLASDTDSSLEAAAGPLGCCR
Procedure, shortened: (§2)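 Competition binding on a phage-display/cell-expressed kinase platform; each compound incubated with kinase 1 h at room temperature. Unbound kinase was captured on an immobilized affinity ligand and quantified by qPCR. N.A. means no inhibition below 40 µM.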

[3] = biological target: T3, Mitogen-activated protein kinase 10 (Homo sapiens, UniProt P53779); experiment: Binding affinity to human partial length JNK3 (V28 to Q422 residues) expressed in HEK293 cells at <40 uM after 1 hr by Kinomescan method; type: cell-based; procedure, shortened: as §1
T3 sequence (P53779 whole entry, the tested form may be a part): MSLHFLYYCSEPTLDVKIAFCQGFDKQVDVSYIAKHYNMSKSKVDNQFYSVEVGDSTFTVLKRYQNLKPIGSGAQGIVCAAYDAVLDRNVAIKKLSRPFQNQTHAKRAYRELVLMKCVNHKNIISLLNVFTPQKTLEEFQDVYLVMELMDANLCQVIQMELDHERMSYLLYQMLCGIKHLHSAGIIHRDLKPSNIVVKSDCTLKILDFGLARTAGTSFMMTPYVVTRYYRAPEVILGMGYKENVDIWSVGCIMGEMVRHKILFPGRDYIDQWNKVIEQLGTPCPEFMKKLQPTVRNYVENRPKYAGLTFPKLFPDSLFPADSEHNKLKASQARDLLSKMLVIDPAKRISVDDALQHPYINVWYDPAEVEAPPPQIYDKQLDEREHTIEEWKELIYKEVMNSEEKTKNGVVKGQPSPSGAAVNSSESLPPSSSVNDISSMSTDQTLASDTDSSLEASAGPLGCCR

[4] = biological target: T4, High affinity nerve growth factor receptor (Homo sapiens, UniProt P04629); experiment: Binding affinity to human partial length TRKA (G475 to G790 residues) expressed in HEK293 cells measured after 1 hr by Kinomescan method; type: cell-based
Target sequence in this assay (P04629 whole entry, the tested form may be a part): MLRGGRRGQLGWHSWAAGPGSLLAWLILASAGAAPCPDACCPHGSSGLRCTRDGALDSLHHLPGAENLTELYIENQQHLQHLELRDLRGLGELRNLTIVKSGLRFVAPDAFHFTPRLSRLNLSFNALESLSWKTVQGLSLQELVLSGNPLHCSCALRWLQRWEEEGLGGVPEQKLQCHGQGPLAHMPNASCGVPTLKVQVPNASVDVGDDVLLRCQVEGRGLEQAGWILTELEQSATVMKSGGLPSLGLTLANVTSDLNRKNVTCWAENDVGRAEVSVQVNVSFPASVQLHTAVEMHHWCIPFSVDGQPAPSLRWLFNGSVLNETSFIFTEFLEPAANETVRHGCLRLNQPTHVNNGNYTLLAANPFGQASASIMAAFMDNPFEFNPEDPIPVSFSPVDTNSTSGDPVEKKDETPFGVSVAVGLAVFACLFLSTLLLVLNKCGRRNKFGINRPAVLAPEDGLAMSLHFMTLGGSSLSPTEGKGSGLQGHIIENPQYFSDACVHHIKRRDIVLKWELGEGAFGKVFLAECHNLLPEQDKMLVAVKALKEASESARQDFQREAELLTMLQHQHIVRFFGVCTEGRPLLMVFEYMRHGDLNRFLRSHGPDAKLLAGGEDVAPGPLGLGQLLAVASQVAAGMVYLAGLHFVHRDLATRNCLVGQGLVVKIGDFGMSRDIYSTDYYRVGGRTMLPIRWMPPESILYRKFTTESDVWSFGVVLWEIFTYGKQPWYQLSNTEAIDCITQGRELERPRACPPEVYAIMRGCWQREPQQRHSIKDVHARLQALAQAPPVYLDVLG

[5] = biological target: BDNF/NT-3 growth factors receptor (Homo sapiens, UniProt Q16620); experiment: Binding affinity to human partial length TRKB (Q547 to G838 residues) expressed in HEK293 cells measured after 1 hr by Kinomescan method; type: cell-based
BDNF/NT-3 growth factors receptor, sequence (Q16620 whole entry, the tested form may be a part): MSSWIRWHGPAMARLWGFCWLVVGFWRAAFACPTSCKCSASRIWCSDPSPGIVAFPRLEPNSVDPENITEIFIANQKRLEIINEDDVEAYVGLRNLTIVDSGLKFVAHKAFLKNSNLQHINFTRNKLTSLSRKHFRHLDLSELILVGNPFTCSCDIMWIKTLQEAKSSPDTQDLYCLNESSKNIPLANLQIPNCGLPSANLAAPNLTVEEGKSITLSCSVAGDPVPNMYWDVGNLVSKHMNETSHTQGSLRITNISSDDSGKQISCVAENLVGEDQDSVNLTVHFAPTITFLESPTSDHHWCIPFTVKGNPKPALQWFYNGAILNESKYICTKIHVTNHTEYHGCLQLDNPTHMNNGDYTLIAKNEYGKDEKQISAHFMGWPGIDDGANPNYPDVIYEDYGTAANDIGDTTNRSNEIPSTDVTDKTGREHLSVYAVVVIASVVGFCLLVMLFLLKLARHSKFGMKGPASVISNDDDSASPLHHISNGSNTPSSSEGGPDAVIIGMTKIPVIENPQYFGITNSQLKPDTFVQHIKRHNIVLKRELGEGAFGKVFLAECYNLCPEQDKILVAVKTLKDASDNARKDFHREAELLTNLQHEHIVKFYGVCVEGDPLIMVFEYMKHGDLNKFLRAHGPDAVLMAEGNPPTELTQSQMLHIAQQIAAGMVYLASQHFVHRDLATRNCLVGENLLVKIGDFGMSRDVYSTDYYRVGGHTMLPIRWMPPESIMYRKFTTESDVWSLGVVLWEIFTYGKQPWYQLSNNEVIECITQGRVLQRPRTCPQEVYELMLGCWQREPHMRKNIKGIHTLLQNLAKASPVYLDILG

[6] = Cytotoxicity against human THP1-Blue cells assessed as effect on cell viability up to 50 uM after 24 hrs by CellTiter-Glo luminescent cell viability assay; type: cell-based
Procedure, shortened: (§3)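 Viability of MonoMac-6 and THP-1Blue cells was tested with compound up to 50 µM for 24 h at 37 °C, 5% CO2. After 30 min equilibration to room temperature, CellTiter-Glo reagent was added and luminescence read. IC50 was derived from percent inhibition vs log concentration, at least five points.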

[7] = test system: MONO-MAC-6; experiment: Cytotoxicity against human MONO-MAC-6 cells assessed as effect on cell viability up to 50 uM after 24 hrs by CellTiter-Glo luminescent cell viability assay; type: cell-based; settings: mono-mac-6, 24 h; procedure, shortened: as §3
[8] = test system: Transcription factor AP-1 (Homo sapiens); experiment: Inhibition of LPS-induced c-Jun phosphorylation at ser73 residues in human MONO-MAC-6 cells at 6.25 to 50 uM preincubated for 30 mins followed by LPS-stimulation and measured after 30 mins by Western blot analysis
[9] = biological target: T3, Mitogen-activated protein kinase 10; experiment: Binding affinity to human partial length JNK3 (V28 to Q422 residues) expressed in HEK293 cells measured after 1 hr by Kinomescan method; type: cell-based; procedure, shortened: as §2
[10] = biological target: T1, Mitogen-activated protein kinase 9; experiment: Binding affinity to human full-length JNK2 (M1 to Q382 residues) expressed in HEK293 cells measured after 1 hr by Kinomescan method; type: cell-based; procedure, shortened: as §2
Target sequence in this assay (P45984 whole entry, the tested form may be a part): as the sequence (P45984 whole entry, looked up, the tested form may be a part) above

[11] = biological target: T5, c-Jun N-terminal kinase, JNK (Homo sapiens, UniProt P45983+P53779+P45984); experiment: Inhibition of JNK in human THP1-Blue cells assessed as reduction in LPS-induced NFkappaB/AP1 activation preincubated for 30 mins followed by LPS-stimulation and measured after 24 hrs by quanti-blue staining based alkaline phosphatase reporter gene assay; type: cell-based
[12] = biological target: T5, c-Jun N-terminal kinase, JNK; experiment: Inhibition of JNK in human MONO-MAC-6 cells assessed as reduction in LPS-induced IL6 production preincubated for 30 mins followed by LPS-stimulation and measured after 24 hrs by ELISA; type: cell-based
Procedure, shortened: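 MonoMac-6 cells, 2 × 10^5/well in medium with 3% endotoxin-free FBS, were pretreated 30 min with compound or DMSO, then stimulated with 250 ng/ml LPS for 24 h. IL-6 in the supernatant was measured by human IL-6 ELISA. IC50 came from percent inhibition vs log concentration (at least five points); triplicate samples, representative of three experiments.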

[13] = Lipophilicity, log P of the compound; type: physicochemical; settings: octanol/water
[14] = biological target: T3, Mitogen-activated protein kinase 10; experiment: Inhibition of ligand binding to human partial length JNK3 (V28 to Q422 residues) expressed in HEK293 cells at 10 uM measured after 1 hr by Kinomescan method relative to control; type: cell-based
Procedure, shortened: (§4)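 Binding ran 1 h at room temperature. Kinase not bound to compound was captured by an immobilized affinity ligand and measured by qPCR, in duplicate.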

[15] = biological target: T1, Mitogen-activated protein kinase 9; experiment: Inhibition of ligand binding to human full-length JNK2 (M1 to Q382 residues) expressed in HEK293 cells at 10 uM measured after 1 hr by Kinomescan method relative to control; type: cell-based; procedure, shortened: as §4
Target sequence in this assay (P45984 whole entry, looked up, the tested form may be a part): as above

[16] = biological target: Casein kinase I isoform delta (Homo sapiens) (UniProt P48730); experiment: Inhibition of ligand binding to human full-length CK1delta (M1 to K409 residues) expressed in bacterial expression system at 10 uM measured after 1 hr by Kinomescan method relative to control; procedure, shortened: as §4
Casein kinase I isoform delta (Homo sapiens), sequence (P48730 whole entry, looked up, the tested form may be a part, canonical isoform): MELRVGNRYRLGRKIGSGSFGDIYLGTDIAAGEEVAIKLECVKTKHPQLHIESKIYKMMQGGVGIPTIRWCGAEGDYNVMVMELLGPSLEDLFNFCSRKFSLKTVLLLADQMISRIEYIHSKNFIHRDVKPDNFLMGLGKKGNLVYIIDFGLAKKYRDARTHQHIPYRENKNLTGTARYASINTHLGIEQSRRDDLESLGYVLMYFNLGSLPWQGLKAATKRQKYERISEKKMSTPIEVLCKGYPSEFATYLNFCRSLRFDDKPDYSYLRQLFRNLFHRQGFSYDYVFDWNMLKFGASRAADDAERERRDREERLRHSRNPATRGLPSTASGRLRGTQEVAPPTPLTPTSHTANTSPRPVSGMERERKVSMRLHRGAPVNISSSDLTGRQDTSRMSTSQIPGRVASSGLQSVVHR

[17] = biological target: T2, Mitogen-activated protein kinase 8; experiment: Inhibition of ligand binding to human full-length JNK1 (M1 to Q384 residues) expressed in HEK293 cells at 10 uM measured after 1 hr by Kinomescan method relative to control; type: cell-based; procedure, shortened: as §4
[18] = biological target: T4, High affinity nerve growth factor receptor; experiment: Inhibition of ligand binding to human partial length TRKA (G475 to G790 residues) expressed in HEK293 cells at 10 uM measured after 1 hr by Kinomescan method relative to control; type: cell-based; procedure, shortened: as §4
Target sequence in this assay (P04629 33-796 limits assumed): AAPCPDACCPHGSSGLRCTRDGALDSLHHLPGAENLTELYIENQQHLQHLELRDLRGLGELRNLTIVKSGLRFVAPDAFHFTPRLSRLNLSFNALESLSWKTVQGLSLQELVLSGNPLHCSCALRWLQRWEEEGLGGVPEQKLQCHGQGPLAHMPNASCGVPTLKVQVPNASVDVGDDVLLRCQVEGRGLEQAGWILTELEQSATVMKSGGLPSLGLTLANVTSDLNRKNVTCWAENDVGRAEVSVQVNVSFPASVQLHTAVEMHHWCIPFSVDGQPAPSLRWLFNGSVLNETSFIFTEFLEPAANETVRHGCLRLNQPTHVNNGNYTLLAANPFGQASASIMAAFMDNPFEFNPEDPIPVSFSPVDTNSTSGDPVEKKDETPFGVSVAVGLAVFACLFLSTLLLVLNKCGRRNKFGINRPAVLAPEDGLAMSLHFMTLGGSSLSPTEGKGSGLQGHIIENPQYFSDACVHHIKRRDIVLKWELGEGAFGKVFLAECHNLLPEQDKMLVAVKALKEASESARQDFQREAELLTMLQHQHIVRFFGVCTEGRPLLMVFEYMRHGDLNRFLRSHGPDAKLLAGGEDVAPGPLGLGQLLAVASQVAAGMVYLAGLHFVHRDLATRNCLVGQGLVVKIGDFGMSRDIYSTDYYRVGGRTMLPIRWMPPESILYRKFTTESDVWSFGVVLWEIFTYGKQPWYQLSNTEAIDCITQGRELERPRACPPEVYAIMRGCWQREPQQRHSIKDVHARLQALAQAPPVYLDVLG

SMILES	Activity [1]	Kd [2]	Activity [3]	Kd [4]	Kd [5]	Activity [6]	Activity [7]	inhibition [8]	Kd [9]	Kd [10]	IC50 [11]	inhibition [11]	IC50 [12]	inhibition [12]	logP [13]	inhibition [14]	inhibition [15]	inhibition [16]	inhibition [17]	inhibition [18]
O=C1c2ccccc2-n2c1nc1ccccc1c2=O [TRYPTANTHRIN]	inactive	23 µM	inactive	9.2 µM	7.2 µM	–	–	–	–	–	–	–	–	–	–	–	–	–	–	–
CCOC(=O)CO/N=C1\c2ccccc2-c2nc3ccccc3nc21	–	0.022 µM	–	–	–	Non-Toxic	Non-Toxic	Active	0.076 µM	0.735 µM	2.5 µM	Dose-dependent effect	3.3 µM	Dose-dependent effect	–	–	–	–	–	–
O=c1c2ccccc2nc2n1-c1ccccc1/C2=N\O	–	–	–	1.1 µM	–	–	–	–	–	–	–	Dose-dependent effect	–	Dose-dependent effect	2.92	> 90%	> 90%	> 90%	> 90%	> 90%
